Screening data: PubChem, several laboratories
NF-kB neuron act: activators of NF-kB expression in neurons, primary screen, cell-based, HTS | human neuronal cells, NF-kB reporter expression; hits give high values | fold change at 12.5 µM | 190,000 compounds, 1.6% hits; in the data active means fold change above about 3.3
APP 5'UTR act: activators of APP 5'UTR luciferase reporter, primary screen, SH-SY5Y cells; SH-SY5Y APP 5'UTR luciferase reporter, luminescence; zero percent = DMSO vehicle wells; activation, % at 2 µM; 190,000 compounds, 1% hits; AID 1276, 2008;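 active means activation above a set limit, based on mean plus 3 SD of controls, cut at about 140% in these data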
STAT1 act-1: STAT1 signaling activators, primary screen, cell-based, HTS, luciferase reporter; activation (% of control), % at 5.5 µM; 200,000 compounds, 2.6% hits; NIH 3T3 STAT1-luciferase reporter, IFN-gamma, luminescence; 100% = IFN-gamma alone, no compound;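 active means activation above the screen-wide mean activation plus 3 SD, cut at about 130% in these data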;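 further: raw ratio to IFN-gamma control signal so 100% means no change and 0% no light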
STAT3 act-1: IL-6 driven STAT3 reporter potentiators, primary screen, U3A cells, luciferase, luminescence, MLSCN library. activation (% of control), % at 5.6 µM. 190,000 compounds, 0.91% hits. IL-6 STAT3-luciferase reporter; 100% = signal with IL-6 EC80 alone;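 active means activation above the screen-wide mean of compound activation plus 3 SD, cut at about 130% in these data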;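 further: 0% = background luminescence of wells with medium and substrate only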
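Detection: reporter luminescence signal / Assay system: STAT1-lacking human U3A cells, STAT3 luciferase reporter / Incubation: compound pre-incubation 1 h before IL-6, then 6 h stimulation at 37 °C / Control set: IL-6-only high control / Read-out: % activation relative to IL-6 control / Probe or stimulus: Interleukin-6, 33 ng/mL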
STAT1 inh: STAT1 signaling inhibitors, primary screen, cell-based, HTS, luciferase reporter. NIH 3T3 STAT1-luciferase reporter, IFN-gamma, luminescence. 200,000 compounds, 0.35% hits. inhibition, % at 5.5 µM. AID 920, 2007;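 active means inhibition above a set limit, the mean inhibition across all tested compounds plus 3 SD, cut at about 34% in these data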;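 further: 0% = IFN-gamma with DMSO and 100% = IFN-gamma with 300 µM nifuroxazide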
STAT3 inh-1: IL-6 driven STAT3 reporter inhibitors, primary screen, U3A cells, luciferase, luminescence, MLSCN library. IL-6 STAT3-luciferase reporter; host cell line lacks STAT1. inhibition, % at 5.5 µM. 190,000 compounds, 0.89% hits. AID 862, 2007;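 active means inhibition above the mean inhibition across all screened compounds plus 3 SD, cut at about 44% in these data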;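 further: 0% = DMSO only wells and 100% = 100 µM nifuroxazide control wells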
STAT3 inh-2: STAT3 reporter inhibitors, retest of hits, confirmation, U3A cells, luciferase, luminescence. inhibition, % at 5.7 µM. 1,200 compounds, 45% hits. IL-6 STAT3 luciferase reporter; cell line lacks STAT1. shares compounds with STAT3 inh-1;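 active means inhibition above the hit cutoff computed for the primary STAT3 screen, cut at about 44% in these data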;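 further: 0% = IL-6 plus DMSO and 100% = IL-6 plus nifuroxazide control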
NFkB inh STAT3ct: NF-kB reporter inhibitors in human cells, confirmation, counter-screen for STAT3 inhibitor project, cell-based, HEK293T, luciferase, TNF-alpha stimulus | shares compounds with STAT3 inh-1 | TNF-alpha induced | inhibition, % at 5.7 µM | 1,200 compounds, 36% hits | AID 1308, 2008;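 active means inhibition above the mean of solvent-only control wells plus 3 SD, cutoff set per campaign, cut at about 13% in these data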;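 further: 0% = TNF-alpha with DMSO and 100% = TNF-alpha with MG high control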
STAT1 inh 2: STAT1 reporter inhibitors, IFN-gamma induced, confirmation, counter-screen for STAT3 inhibitor project, cell-based, NIH 3T3, luciferase luminescence; AID 1317, 2008; NIH 3T3 STAT1-luciferase reporter; 1,200 compounds, 27% hits; inhibition, % at 5.7 µM; shares compounds with STAT3 inh-1;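 active means inhibition above the mean plus 3 SD of solvent-only control wells, limit set per screening run, cut at about 16% in these data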;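 further: 0% = DMSO with IFN-gamma and 100% = nifuroxazide control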
STAT3 act-2: STAT3 reporter potentiators, retest of hits, confirmation, U3A cells, luciferase, luminescence. shares compounds with STAT3 act-1. IL-6 potentiation; U3A cells lack STAT1; 100 means same as IL-6 alone. potentiation (% of control), % at 5.7 µM. 1,200 compounds, 64% hits. AID 1267, 2008;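 active means percent activation of the STAT3 luciferase reporter above a set limit taken from the earlier primary screen, cut at about 130% in these data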;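 further: 0% = background signal of medium plus substrate and 100% = median of IL-6 with DMSO wells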
NFkB act 2: NF-kB reporter activators in human cells, counter-screen for STAT3 activator project | 1,200 compounds, 11% hits | NF-kappaB reporter activation | shares compounds with STAT3 act-1 | AID 1309, 2008 | activation (% of control), % at 5.7 µM; in the data active means activation above about 120%;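 further: reporter induced by TNF-alpha stimulation; 100% = median of stimulated DMSO wells and 0% = no signal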
STAT1 act-2: STAT1 reporter activators, IFN-gamma induced, counter-screen for STAT3 activator project, cell-based, NIH 3T3, luciferase luminescence. activation (% of control), % at 5.7 µM. shares compounds with STAT3 act-1. NIH 3T3 STAT1-luciferase reporter. 1,200 compounds, 13% hits;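 active means activation above the solvent-only control well mean plus 3 SD, set per screening run, cut at about 120% in these data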;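 further: 100% = IFN-gamma with DMSO median signal so 100% means no change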
* = called active by the depositor. Shown are actives, neighbours in structure and some others; about 4.9% of the full set was active somewhere.

What do the screens show for `O=c1c2ccccc2nc(-c2ccc(-c3ccccc3)cc2)n1-c1ccncc1`?
NF-kB neuron act: 0.9; APP 5'UTR act: 24; STAT1 act-1: 100; STAT3 act-1: 144*; STAT1 inh: -1; STAT3 inh-1: -36; STAT3 act-2: 134*; NFkB act 2: 103; STAT1 act-2: 110

Results for O=c1[nH]c(=S)n(C2CC2)c(O)c1C=Nc1cccc(C(F)(F)F)c1 ?
NF-kB neuron act: 1.2; APP 5'UTR act: 0; STAT1 act-1: 100; STAT3 act-1: 101; STAT1 inh: 0; STAT3 inh-1: -6

What do the screens show for `c1ccc2c(CN3CCCCCCC3)c[nH]c2c1`?
NF-kB neuron act: 1.1; APP 5'UTR act: 0; STAT1 act-1: 85; STAT3 act-1: 153*; STAT1 inh: 16; STAT3 inh-1: -56; STAT3 act-2: 149*; NFkB act 2: 102; STAT1 act-2: 85

Results for C[C@@H]1O[C@@H](O[C@H]2C[C@@H](O)[C@]3(CO)[C@H]4[C@H](O)C[C@]5(C)[C@@H](C6COC(=O)C6)CC[C@]5(O)[C@@H]4CC[C@]3(O)C2)[C@H](O)[C@H](O)[C@H]1O (stereo partly specified) ?
NF-kB neuron act: 1.2; APP 5'UTR act: -93; STAT1 act-1: 91; STAT3 act-1: 53; STAT1 inh: 10; STAT3 inh-1: 56*; STAT3 inh-2: 32; NFkB inh STAT3ct: -26; STAT1 inh 2: -4

How did Cc1nn(Cc2ccccc2)c(Cl)c1C(=O)OCC(=O)N1CCCC1 do in these assays?
NF-kB neuron act: 1.1; APP 5'UTR act: 13; STAT1 act-1: 104; STAT3 act-1: 102; STAT1 inh: -6; STAT3 inh-1: 6

What do the screens show for `Cc1ccc(-c2nc3ccccc3c(=O)n2-c2ccncc2)cc1`?
NF-kB neuron act: 0.94; APP 5'UTR act: 2; STAT1 act-1: 111; STAT3 act-1: 99; STAT1 inh: -13; STAT3 inh-1: 3

How did COc1cc(CNCCc2ccc3c(c2)OCO3)cc(OC)c1OC do in these assays?
NF-kB neuron act: 0.94; APP 5'UTR act: 38; STAT1 act-1: 93; STAT3 act-1: 94; STAT1 inh: 8; STAT3 inh-1: 9

Results for c1ccc2c(CN3CCN(C4CCCCC4)CC3)c[nH]c2c1 ?
NF-kB neuron act: 0.95; APP 5'UTR act: -6; STAT1 act-1: 86; STAT3 act-1: 166*; STAT1 inh: 16; STAT3 inh-1: -72; STAT3 act-2: 146*; NFkB act 2: 101; STAT1 act-2: 89
